Results as given in ChEMBL document CHEMBL4819003, “Optimization of novel oxidative DIMs as Nur77 modulators of the Nur77-Bcl-2 apoptotic pathway” (Eur J Med Chem, 2021).
Calls of active or inactive are those of the source. No cut-off for these calls is given here.

Columns and labels:
[1] = Clearance in male Sprague-Dawley rat at 0.5 mg/kg, iv measured for 36 hrs by LC-MS/MS analysis; type: ADME, organism-based; settings: in vivo
[2] = Half life in female Sprague-Dawley rat at 5 mg/kg, po measured for 36 hrs by LC-MS/MS analysis; type: ADME, organism-based; settings: in vivo
[3] = Cmax in male Sprague-Dawley rat at 5 mg/kg, po measured for 36 hrs by LC-MS/MS analysis; type: ADME, organism-based; parameters: route oral, time 36 hrs, dose 5 mg/kg; settings: in vivo
[4] = MRT(0 to t) in male Sprague-Dawley rat at 5 mg/kg, po measured for 36 hrs by LC-MS/MS analysis; type: ADME, organism-based; settings: in vivo
In short: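 Sprague-Dawley rats (200–220 g), three males and three females per route group. Dosed 5 mg/kg orally or 0.5 mg/kg IV as a solution in DMSO/T-80/H2O (1:5:94 by volume). Heparinized blood was drawn from 5 min to 36 h after IV and 1–36 h after oral dosing. Plasma was protein-precipitated with methanol (2% HCl) plus carbamazepine internal standard and assayed by LC-MS/MS. Parameters were taken from concentration-time data; n = 3 per sex, mean ± SD.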

[5] = Tmax in male/female Sprague-Dawley rat at 5 mg/kg, po measured for 36 hrs by LC-MS/MS analysis; type: ADME, organism-based; settings: both, in vivo
In short: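 Sprague-Dawley rats (200–220 g), four per route group (2 male, 2 female), given 0.5 mg/kg IV or 5 mg/kg orally in DMSO/T-80/H2O (1:5:94). Heparinized blood was sampled at 5 min–36 h after IV and at 0.5, 1, 3, 4, 6, 8, 10, 12, 24 and 36 h after oral dosing. Plasma was methanol (2% HCl)-precipitated with carbamazepine internal standard and quantified by LC-MS/MS. Parameters reported as mean ± SD.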

MEF [6] = assay: Induction of apoptosis in mouse MEF cells deficient in Bcl2 assessed as PARP cleavage at 0.5 uM measured after 6 hrs by Western blot assay; type: functional, cell-based
In short: (§1)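 Wild-type, Nur77−/− or Bcl-2−/− mouse embryonic fibroblasts grown in DMEM with 10% FBS and treated with 0.5 µM for 6 h. PARP cleavage detected by western blot, primary antibodies at 1:1000, ECL.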

[7] = AUC (0 to t) in male/female Sprague-Dawley rat at 0.5 mg/kg, iv measured for 36 hrs by LC-MS/MS analysis; type: ADME, organism-based; parameters: dose 0.5 mg/kg, time 36 hrs; settings: both, in vivo
In short: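 Four Sprague-Dawley rats per route (2 male, 2 female; 200–220 g) received 0.5 mg/kg IV or 5 mg/kg PO in DMSO/Tween-80/water (1:5:94). Heparinized blood was taken at 5 min–36 h after IV dosing and at 0.5, 1, 3, 4, 6, 8, 10, 12, 24 and 36 h after oral dosing. Methanol (2% HCl) precipitation with carbamazepine internal standard preceded LC-MS/MS; values are mean ± SD.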

MEF [8] = assay: Induction of apoptosis in mouse MEF cells lacking Nur77 assessed as PARP cleavage at 0.5 uM measured after 6 hrs by western blot assay; type: functional, cell-based; in short: as §1
[9] = target: T1, Nuclear receptor subfamily 4immunitygroup A member 1 (Homo sapiens, UniProt P22736); assay: Modulation of Myc-Nur77 (unknown origin) transfected in human HEK293T cells assessed as induction of Myc-Nur77 mitochondrial targeting by measuring increase in Myc-Nur77 accumulation in mitochondria at 0.5 uM measured after 2 hrs by western blot analysis; settings: filed as modulator
T1 sequence (P22736 whole entry): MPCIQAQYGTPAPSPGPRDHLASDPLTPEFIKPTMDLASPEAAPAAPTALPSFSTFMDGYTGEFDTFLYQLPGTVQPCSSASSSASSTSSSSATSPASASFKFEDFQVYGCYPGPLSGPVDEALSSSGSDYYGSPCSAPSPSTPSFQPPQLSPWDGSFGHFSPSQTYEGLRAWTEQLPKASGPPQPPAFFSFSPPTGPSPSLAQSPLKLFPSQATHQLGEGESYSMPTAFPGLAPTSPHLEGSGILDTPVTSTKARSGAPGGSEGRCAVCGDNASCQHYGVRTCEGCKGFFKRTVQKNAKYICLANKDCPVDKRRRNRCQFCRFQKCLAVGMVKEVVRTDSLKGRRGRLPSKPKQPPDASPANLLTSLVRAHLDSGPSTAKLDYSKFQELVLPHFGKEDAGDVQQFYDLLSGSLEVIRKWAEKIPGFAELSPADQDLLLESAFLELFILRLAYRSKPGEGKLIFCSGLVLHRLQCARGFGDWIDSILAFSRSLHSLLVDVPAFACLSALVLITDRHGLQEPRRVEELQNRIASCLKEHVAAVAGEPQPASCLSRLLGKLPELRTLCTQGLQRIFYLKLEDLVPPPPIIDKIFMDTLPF
In short: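 HEK293T cells transfected with Myc-Nur77 were exposed to 0.5 μM compound for 2 h. Cells were homogenised in sucrose Buffer D; 500 g then 5000 g spins gave a mitochondrial pellet. Whole-cell and mitochondrial fractions were western blotted for Myc-Nur77, with PARP and Tom20 as fraction-purity markers.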

[10] = target: T1, Nuclear receptor subfamily 4immunitygroup A member 1; assay: Modulation of Myc-Nur77 (unknown origin) transfected in human HEK293T cells co-transfected with Flag-tagged Bcl2 assessed as interaction of Nur77 with Bcl2 at 0.5 uM measured after 1 to 3 hrs by co-immunoprecipitation assay; type: cell-based; settings: filed as modulator, time 1-3 hrs
In short: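 HEK293T cells cotransfected with Flag-Bcl-2 and Myc-Nur77 were treated with or without 0.5 μM compound over the indicated times. They were lysed in Triton X-100 buffer with protease inhibitors; 5% of lysate was kept as input. Lysate was immunoprecipitated with anti-Flag at 4 °C for 12 h, then protein A-Sepharose for 3 h, washed three times in PBS and western blotted.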

MDA-MB-231 = assay: Induction of apoptosis in human MDA-MB-231 cells assessed as PARP cleavage at 0.5 uM measured after 6 hrs by western blot assay relative to Di(1H-indol-3-yl)(4-(trifluoromethyl)phenyl)methylium methanesulfonate; type: functional
In short: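 MDA-MB-231 in DMEM with 10% FBS, 0.5 µM for 6 h, then PARP western blot with 1:1000 primary antibodies and ECL. Cleaved PARP/PARP band intensity ratio expressed relative to the reference methylium methanesulfonate, whose ratio was set to 1. Mean ± SD, n = 3.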

SMILES	clearance [1] [mL/min/kg]	half-life [2] [h]	Cmax [3] [ng/mL]	MRT last at 36 h [4] [h]	Tmax [5] [h]	Activity (MEF [6])	AUC(0-t) at 36 h [7] [ng·h/mL]	Activity (MEF [8])	Activity [9]	Activity [10]	fold change (FC) (MDA-MB-231)
CS(=O)(=O)[O-].FC(F)(F)c1ccc([C+](c2c[nH]c3ccccc23)c2c[nH]c3ccccc23)cc1	7.5	6.81	143	12.3	–	–	–	–	–	–	–
CS(=O)(=O)[O-].Cn1cc([C+](c2ccc(C(F)(F)F)cc2)c2c[nH]c3ccccc23)c2ccccc21	–	–	–	–	3	inactive	501	inactive	Active	Active	8.93
